# Data from ChEMBL document CHEMBL4689842, “EUbOPEN Chemogenomics Library wave 1” (2021).
# Several values for one entry are separate records, joined by “and”; a condition that tells them apart may be missing. Equal values may be shown once.
# Tested on: HEK-293T
# Assay: Multiplex assay against HEK293T;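 for Population Tubulin-Different-Phenotype (%): share of the cells with healthy nuclei that show this phenotype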
# Assay type: toxicity, cell-based
# Details: human
# In short: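 Live cells carried four stains from seeding: Hoechst33342, BioTracker Green Microtubule Cytoskeleton Dye, MitoTracker Red and Annexin V Alexa Fluor 680. They were imaged on a CQ1 microscope at 37°C and 5% CO2 after compound addition. Using CellPathfinder machine-learning gating, cells were split into Hoechst high-intensity objects or normal cells, normal cells into healthy, pyknosed or fragmented nuclei, and pyknosed cells into mitotic or apoptotic; tubulin, mitochondrial-mass and membrane-permeability phenotypes are per cents of healthy-nucleus cells.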
# [1] = 12 h, 1 µM, compound concentration 1 uM, replicate 1
# [2] = 12 h, 1 µM, compound concentration 1 uM, replicate 2
# [3] = 12 h, 10 µM, compound concentration 10 uM, replicate 1
# [4] = 12 h, 10 µM, compound concentration 10 uM, replicate 2
# [5] = 24 h, 1 µM, compound concentration 1 uM, replicate 1
# [6] = 24 h, 1 µM, compound concentration 1 uM, replicate 2
# [7] = 24 h, 10 µM, compound concentration 10 uM, replicate 1
# [8] = 24 h, 10 µM, compound concentration 10 uM, replicate 2
# [9] = 48 h, 1 µM, compound concentration 1 uM, replicate 1
# [10] = 48 h, 1 µM, compound concentration 1 uM, replicate 2
# [11] = 48 h, 10 µM, compound concentration 10 uM, replicate 1
# [12] = 48 h, 10 µM, compound concentration 10 uM, replicate 2
smiles,measurement,setting,value
COc1ccccc1CN[C@H]1C2CCN(CC2)[C@H]1C(c1ccccc1)c1ccccc1 [CP-96345],Population Apoptotic (%),[1],61%
same,Population Fragmented Nuclei (%),[1],12%
same,Population Healthy Nuclei (%),[1],37%
same,Population Hoechst High Intensity Objects (%),[1],13%
same,Population Membrane Permeable-Phenotype (%),[1],0%
same,Population Mitochondria Different-Phenotype (%),[1],90%
same,Population Mitotic Cells (%),[1],38%
same,Population Normal (%),[1],86%
same,Population Pyknosed Nuclei (%),[1],50%
same,Population Tubulin-Different-Phenotype (%),[1],80%
same,Total Cell Count,[1],250
same,Population Apoptotic (%),[2],8%
same,Population Fragmented Nuclei (%),[2],3%
same,Population Healthy Nuclei (%),[2],54%
same,Population Hoechst High Intensity Objects (%),[2],3%
same,Population Membrane Permeable-Phenotype (%),[2],10%
same,Population Mitochondria Different-Phenotype (%),[2],17%
same,Population Mitotic Cells (%),[2],91%
same,Population Normal (%),[2],96%
same,Population Pyknosed Nuclei (%),[2],42%
same,Population Tubulin-Different-Phenotype (%),[2],21%
same,Total Cell Count,[2],244
same,Population Apoptotic (%),[3],79%
same,Population Fragmented Nuclei (%),[3],9%
same,Population Healthy Nuclei (%),[3],27%
same,Population Hoechst High Intensity Objects (%),[3],13%
same,Population Membrane Permeable-Phenotype (%),[3],2%
same,Population Mitochondria Different-Phenotype (%),[3],100%
same,Population Mitotic Cells (%),[3],20%
same,Population Normal (%),[3],86%
same,Population Pyknosed Nuclei (%),[3],63%
same,Population Tubulin-Different-Phenotype (%),[3],97%
same,Total Cell Count,[3],296
same,Population Apoptotic (%),[4],25%
same,Population Fragmented Nuclei (%),[4],2%
same,Population Healthy Nuclei (%),[4],36%
same,Population Hoechst High Intensity Objects (%),[4],4%
same,Population Membrane Permeable-Phenotype (%),[4],6%
same,Population Mitochondria Different-Phenotype (%),[4],77%
same,Population Mitotic Cells (%),[4],74%
same,Population Normal (%),[4],95%
same,Population Pyknosed Nuclei (%),[4],60%
same,Population Tubulin-Different-Phenotype (%),[4],74%
same,Total Cell Count,[4],179
same,Population Apoptotic (%),[5],56%
same,Population Fragmented Nuclei (%),[5],11%
same,Population Healthy Nuclei (%),[5],45%
same,Population Hoechst High Intensity Objects (%),[5],16%
same,Population Membrane Permeable-Phenotype (%),[5],6%
same,Population Mitochondria Different-Phenotype (%),[5],87%
same,Population Mitotic Cells (%),[5],43%
same,Population Normal (%),[5],83%
same,Population Pyknosed Nuclei (%),[5],43%
same,Population Tubulin-Different-Phenotype (%),[5],67%
same,Total Cell Count,[5],253
same,Population Apoptotic (%),[6],10%
same,Population Fragmented Nuclei (%),[6],2%
same,Population Healthy Nuclei (%),[6],67%
same,Population Hoechst High Intensity Objects (%),[6],3%
same,Population Membrane Permeable-Phenotype (%),[6],5%
same,Population Mitochondria Different-Phenotype (%),[6],14%
same,Population Mitotic Cells (%),[6],89%
same,Population Normal (%),[6],97%
same,Population Pyknosed Nuclei (%),[6],30%
same,Population Tubulin-Different-Phenotype (%),[6],20%
same,Total Cell Count,[6],333
same,Population Apoptotic (%),[7],81%
same,Population Fragmented Nuclei (%),[7],13%
same,Population Healthy Nuclei (%),[7],39%
same,Population Hoechst High Intensity Objects (%),[7],11%
same,Population Membrane Permeable-Phenotype (%),[7],0%
same,Population Mitochondria Different-Phenotype (%),[7],100%
same,Population Mitotic Cells (%),[7],18%
same,Population Normal (%),[7],88%
same,Population Pyknosed Nuclei (%),[7],47%
same,Population Tubulin-Different-Phenotype (%),[7],99%
same,Total Cell Count,[7],298
same,Population Apoptotic (%),[8],26%
same,Population Fragmented Nuclei (%),[8],5%
same,Population Healthy Nuclei (%),[8],44%
same,Population Hoechst High Intensity Objects (%),[8],2%
same,Population Membrane Permeable-Phenotype (%),[8],4%
same,Population Mitochondria Different-Phenotype (%),[8],75%
same,Population Mitotic Cells (%),[8],73%
same,Population Normal (%),[8],97%
same,Population Pyknosed Nuclei (%),[8],50%
same,Population Tubulin-Different-Phenotype (%),[8],72%
same,Total Cell Count,[8],218
same,Population Apoptotic (%),[9],48%
same,Population Fragmented Nuclei (%),[9],15%
same,Population Healthy Nuclei (%),[9],48%
same,Population Hoechst High Intensity Objects (%),[9],14%
same,Population Membrane Permeable-Phenotype (%),[9],4%
same,Population Mitochondria Different-Phenotype (%),[9],57%
same,Population Mitotic Cells (%),[9],51%
same,Population Normal (%),[9],85%
same,Population Pyknosed Nuclei (%),[9],36%
same,Population Tubulin-Different-Phenotype (%),[9],58%
same,Total Cell Count,[9],334
same,Population Apoptotic (%),[10],8%
same,Population Fragmented Nuclei (%),[10],3%
same,Population Healthy Nuclei (%),[10],86%
same,Population Hoechst High Intensity Objects (%),[10],2%
same,Population Membrane Permeable-Phenotype (%),[10],6%
same,Population Mitochondria Different-Phenotype (%),[10],4%
same,Population Mitotic Cells (%),[10],91%
same,Population Normal (%),[10],97%
same,Population Pyknosed Nuclei (%),[10],9%
same,Population Tubulin-Different-Phenotype (%),[10],13%
same,Total Cell Count,[10],612
same,Population Apoptotic (%),[11],79%
same,Population Fragmented Nuclei (%),[11],16%
same,Population Healthy Nuclei (%),[11],55%
same,Population Hoechst High Intensity Objects (%),[11],13%
same,Population Membrane Permeable-Phenotype (%),[11],0%
same,Population Mitochondria Different-Phenotype (%),[11],98%
same,Population Mitotic Cells (%),[11],20%
same,Population Normal (%),[11],86%
same,Population Pyknosed Nuclei (%),[11],28%
same,Population Tubulin-Different-Phenotype (%),[11],94%
same,Total Cell Count,[11],327
same,Population Apoptotic (%),[12],39%
same,Population Fragmented Nuclei (%),[12],3%
same,Population Healthy Nuclei (%),[12],71%
same,Population Hoechst High Intensity Objects (%),[12],2%
same,Population Membrane Permeable-Phenotype (%),[12],4%
same,Population Mitochondria Different-Phenotype (%),[12],39%
same,Population Mitotic Cells (%),[12],60%
same,Population Normal (%),[12],97%
same,Population Pyknosed Nuclei (%),[12],25%
same,Population Tubulin-Different-Phenotype (%),[12],63%
same,Total Cell Count,[12],330
CNC(=O)c1ccc(Nc2ncc(C(F)(F)F)c(NCc3nccnc3N(C)S(C)(=O)=O)n2)cc1 [DEFACTINIB],Population Apoptotic (%),[1],27%
same,Population Fragmented Nuclei (%),[1],14% and 16%
same,Population Healthy Nuclei (%),[1],72% and 59%
same,Population Hoechst High Intensity Objects (%),[1],11% and 18%
same,Population Membrane Permeable-Phenotype (%),[1],4% and 6%
same,Population Mitochondria Different-Phenotype (%),[1],6% and 8%
same,Population Mitotic Cells (%),[1],72% and 74%
same,Population Normal (%),[1],88% and 81%
same,Population Pyknosed Nuclei (%),[1],13% and 24%
same,Total Cell Count,[1],689 and 588
same,Population Apoptotic (%),[2],25% and 12%
same,Population Fragmented Nuclei (%),[2],9% and 3%
same,Population Healthy Nuclei (%),[2],84% and 92%
same,Population Hoechst High Intensity Objects (%),[2],3%
same,Population Membrane Permeable-Phenotype (%),[2],2% and 3%
same,Population Mitochondria Different-Phenotype (%),[2],10% and 19%
same,Population Mitotic Cells (%),[2],75% and 87%
same,Population Normal (%),[2],96%
same,Population Pyknosed Nuclei (%),[2],6% and 3%
same,Total Cell Count,[2],1140 and 1057
same,Population Apoptotic (%),[3],27%
same,Population Fragmented Nuclei (%),[3],17% and 16%
same,Population Healthy Nuclei (%),[3],62% and 66%
same,Population Hoechst High Intensity Objects (%),[3],11% and 13%
same,Population Membrane Permeable-Phenotype (%),[3],7% and 4%
same,Population Mitochondria Different-Phenotype (%),[3],12% and 5%
same,Population Mitotic Cells (%),[3],72%
same,Population Normal (%),[3],88% and 86%
same,Population Pyknosed Nuclei (%),[3],20% and 17%
same,Total Cell Count,[3],704 and 581
same,Population Fragmented Nuclei (%),[4],3% and 7%
same,Population Healthy Nuclei (%),[4],90% and 87%
same,Population Hoechst High Intensity Objects (%),[4],5% and 2%
same,Population Membrane Permeable-Phenotype (%),[4],6% and 1%
same,Population Mitochondria Different-Phenotype (%),[4],21% and 10%
same,Population Mitotic Cells (%),[4],78% and 96%
same,Population Normal (%),[4],94% and 97%
same,Population Pyknosed Nuclei (%),[4],6% and 4%
same,Total Cell Count,[4],770 and 1490
same,Population Apoptotic (%),[5],23% and 19%
same,Population Fragmented Nuclei (%),[5],15% and 17%
same,Population Healthy Nuclei (%),[5],77% and 62%
same,Population Hoechst High Intensity Objects (%),[5],6% and 14%
same,Population Membrane Permeable-Phenotype (%),[5],6%
same,Population Mitochondria Different-Phenotype (%),[5],4% and 12%
same,Population Mitotic Cells (%),[5],76% and 80%
same,Population Normal (%),[5],93% and 85%
same,Population Pyknosed Nuclei (%),[5],7% and 19%
same,Population Tubulin-Different-Phenotype (%),[5],10% and 26%
same,Total Cell Count,[5],751 and 618
same,Population Apoptotic (%),[6],14% and 11%
same,Population Healthy Nuclei (%),[6],74% and 91%
same,Population Hoechst High Intensity Objects (%),[6],3% and 5%
same,Population Membrane Permeable-Phenotype (%),[6],3%
same,Population Mitotic Cells (%),[6],85% and 88%
same,Population Normal (%),[6],96% and 94%
same,Population Pyknosed Nuclei (%),[6],3% and 2%
same,Total Cell Count,[6],1868 and 1334
same,Population Apoptotic (%),[7],33% and 18%
same,Population Fragmented Nuclei (%),[7],16% and 15%
same,Population Healthy Nuclei (%),[7],66% and 78%
same,Population Hoechst High Intensity Objects (%),[7],11% and 7%
same,Population Membrane Permeable-Phenotype (%),[7],6% and 4%
same,Population Mitotic Cells (%),[7],66% and 81%
same,Population Normal (%),[7],88% and 92%
same,Population Tubulin-Different-Phenotype (%),[7],24% and 11%
same,Total Cell Count,[7],732 and 672
same,Population Healthy Nuclei (%),[8],90% and 75%
same,Population Hoechst High Intensity Objects (%),[8],3%
same,Population Membrane Permeable-Phenotype (%),[8],8% and 3%
same,Population Mitotic Cells (%),[8],71% and 92%
same,Population Normal (%),[8],96%
same,Population Pyknosed Nuclei (%),[8],4% and 2%
same,Total Cell Count,[8],961 and 2290
